Consider 6 compounds from publication PMC7240828 (ACS Omega, 2020).

The target in one data set is T1, SGLT1 (Homo sapiens, UniProt P13866).
T1 sequence (P13866 1-664): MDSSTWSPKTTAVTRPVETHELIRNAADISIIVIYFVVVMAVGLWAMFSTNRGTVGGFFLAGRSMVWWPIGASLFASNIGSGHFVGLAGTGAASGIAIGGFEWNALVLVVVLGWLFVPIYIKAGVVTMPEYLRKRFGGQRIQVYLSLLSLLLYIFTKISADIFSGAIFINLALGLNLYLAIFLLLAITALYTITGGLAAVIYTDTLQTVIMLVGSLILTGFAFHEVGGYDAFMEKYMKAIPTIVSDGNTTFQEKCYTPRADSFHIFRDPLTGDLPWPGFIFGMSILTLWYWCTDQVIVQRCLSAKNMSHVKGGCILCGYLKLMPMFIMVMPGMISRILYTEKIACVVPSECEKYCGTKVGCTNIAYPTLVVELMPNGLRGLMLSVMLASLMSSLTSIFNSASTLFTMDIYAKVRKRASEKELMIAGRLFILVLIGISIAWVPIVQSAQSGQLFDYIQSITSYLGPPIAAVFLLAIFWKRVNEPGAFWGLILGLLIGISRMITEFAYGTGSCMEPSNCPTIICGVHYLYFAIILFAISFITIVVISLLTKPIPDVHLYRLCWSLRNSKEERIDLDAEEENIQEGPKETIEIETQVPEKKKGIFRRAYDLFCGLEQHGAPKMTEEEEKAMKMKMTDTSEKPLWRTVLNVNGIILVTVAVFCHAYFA
The data set is described as follows: Flavonoid uptake/transport in Caco-2 BBe1 cells with phloridzin. Particulars: 50 μM flavonoid, 4 h; for fold change of glycoside transport by phloridzin-mediated inhibition: 1 μM phloridzin 30 min pretreatment, basolateral transport; for effect of phloridzin on cellular uptake and transport of the flavonoid / effect of phloridzin on cellular uptake of the flavonoid: 1 μM phloridzin; for effect of phloridzin on cellular uptake of the flavonoid: cell lysate. Format: in vitro ADME. In outline: (§1)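 Quantitation was by HPLC on a phenyl-hexyl column (DAD, 360 and 520 nm), using external standard curves from 0–50 μM. Values are expressed as percent of the amount added apically. Data are mean ± SEM of at least three independent experiments.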
Background: Caco-2 monolayers are a common model of the intestinal barrier.

The subject of the next data set is Caco-2 cells. Particulars: SGLT1-depended manner; cited from earlier work.
The next data set deals with Caco-2 BBe1 monolayers. Format: in vitro ADME, human. Particulars: 50 μM apical, 0.5, 2 and 4 h, cell lysate and basolateral compartment. Put shortly: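 Cells at passage 50–60 were grown on PET inserts (3 × 10^4 cells/well) in supplemented high-glucose DMEM at 37 °C, 5% CO2. Monolayers with TEER >400 Ω cm2 on day 9 were used. 50 μM test compound in HBSS pH 6.4 was applied apically, with HBSS/10 mM HEPES pH 7.4 basolaterally. Basolateral medium and sonicated, methanol/2% FA-extracted lysates were sampled at 0.5, 2 and 4 h.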

The target in another data set is T2, GLUT2 (Homo sapiens, UniProt P11168).
T2 sequence (P11168 1-524): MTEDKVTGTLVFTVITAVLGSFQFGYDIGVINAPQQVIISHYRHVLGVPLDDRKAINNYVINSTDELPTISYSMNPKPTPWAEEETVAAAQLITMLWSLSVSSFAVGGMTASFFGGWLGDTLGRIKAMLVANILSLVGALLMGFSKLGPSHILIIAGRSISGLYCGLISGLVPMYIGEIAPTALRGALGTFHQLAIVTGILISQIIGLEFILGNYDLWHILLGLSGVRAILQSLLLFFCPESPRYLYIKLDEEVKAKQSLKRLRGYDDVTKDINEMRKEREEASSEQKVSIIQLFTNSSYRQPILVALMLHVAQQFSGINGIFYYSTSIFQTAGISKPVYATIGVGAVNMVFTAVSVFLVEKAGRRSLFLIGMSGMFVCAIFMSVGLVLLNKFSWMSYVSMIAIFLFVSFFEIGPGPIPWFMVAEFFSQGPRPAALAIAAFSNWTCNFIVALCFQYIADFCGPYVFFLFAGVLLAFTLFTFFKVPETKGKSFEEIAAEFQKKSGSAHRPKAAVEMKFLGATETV
The data set is described as follows: Flavonoid uptake/transport in Caco-2 BBe1 cells with phloretin. Format: in vitro ADME. Particulars: 1 μM phloretin, 50 μM flavonoid, 4 h, cell lysate. In outline:
as §1

Another data set relates to Caco-2 BBe1 cells. In words: Cellular glucose. Format: cell-based, human. Particulars: 50 μM, 2 h pretreatment, 2-NBDG fluorescence, vs positive control. Put shortly:
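Cells seeded at 1 × 10^5 per well and grown overnight, then PBS-washed. Pretreated with 50 μM test compound in glucose-free DMEM for 2 h. Glucose-free DMEM containing 300 μg/mL 2-NBDG was then added for another 2 h. After a PBS wash, fluorescence was read at ex 485/em 535 nm and compared with the positive control group.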

The structures appear in SMILES notation. “Also recorded” adds a separate entry of the source.

Take `C[C@@H]1O[C@@H](OC[C@H]2O[C@@H](Oc3c(-c4ccc(O)c(O)c4)oc4cc(O)cc(O)c4c3=O)[C@H](O)[C@@H](O)[C@@H]2O)[C@H](O)[C@H](O)[C@H]1O` [rutin, quercetin 3-rutinoside]: on SGLT1, the “fold change of glycoside transport by phloridzin-mediated inhibition” value (shortened to “fold change … by phloridzin-mediated inhibition”) stood at 5.77 fold; the “effect of phloridzin on cellular uptake and transport of the flavonoid” value is “significantly reduced the amount of cellular and transported”. Moreover, the “inhibition of glucose uptake” value in the data set with Caco-2 cells was “inhibited glucose uptake”.
As to `OC[C@H]1O[C@@H](Oc2cc3c(O[C@@H]4O[C@H](CO)[C@@H](O)[C@H](O)[C@H]4O)cc(O)cc3[o+]c2-c2ccc(O)c(O)c2)[C@H](O)[C@@H](O)[C@@H]1O` [cyanin, cyanidin 3,5-diglucoside], the “cellular uptake and transport kinetics” value in the data set with Caco-2 BBe1 monolayers is on record as “continued to increase as the incubation period extends from 30 min to 4 h”. In addition, at SGLT1, the “fold change … by phloridzin-mediated inhibition” value amounted to 6.45 fold; the “effect of phloridzin on cellular uptake and transport of the flavonoid” value is “significantly reduced the amount of cellular and transported”; the “effect of phloridzin on cellular uptake of the flavonoid” value is listed as “significantly inhibited by phloridzin”. For the same compound, on GLUT2, the “effect of phloretin on cellular uptake of the flavonoid” value is “significantly inhibited cellular uptake”.
Take `OC[C@H]1O[C@@H](Oc2cc3c(O)cc(O)cc3[o+]c2-c2ccc(O)c(O)c2)[C@H](O)[C@@H](O)[C@@H]1O` [C-3-G, cyanidin 3-O-glucoside]: the “cellular uptake and transport kinetics” value with Caco-2 BBe1 monolayers was “continued to increase as the incubation period extends from 30 min to 4 h”. On SGLT1, the “fold change … by phloridzin-mediated inhibition” value came to 3.29 fold; the “effect of phloridzin on cellular uptake and transport of the flavonoid” value is “significantly reduced the amount of cellular and transported”; the “effect of phloridzin on cellular uptake of the flavonoid” value is on record as “less significant”.
As to `Oc1cc(O)c2cc(O)c(-c3ccc(O)c(O)c3)[o+]c2c1` [cyanidin], in the data set on Caco-2 BBe1 monolayers, the “cellular uptake and transport kinetics” value is “noticeable decrease; also recorded: readily permeated into the intestinal mucosa within 2 h”. The “inhibition of glucose uptake” value with Caco-2 BBe1 cells is “significantly blocked the glucose uptake”. Moreover, on SGLT1, the “effect of phloridzin on cellular uptake and transport of the flavonoid” value was “no effect on the uptake and transport”.
Consider `O=c1c(O)c(-c2ccc(O)c(O)c2)oc2cc(O)cc(O)c12` [quercetin], for which the “cellular uptake and transport kinetics” value in the data set on Caco-2 BBe1 monolayers is listed as “both concentrations continued to increase; also recorded: readily permeated into the intestinal mucosa within 2 h”. In addition, the “inhibition of glucose uptake” value in the data set on Caco-2 BBe1 cells is given as “significantly blocked the glucose uptake”. Moreover, at SGLT1, the “effect of phloridzin on cellular uptake and transport of the flavonoid” value is “no effect on the uptake and transport”.
Turning to `O=c1c(O[C@@H]2O[C@H](CO)[C@@H](O)[C@H](O)[C@H]2O)c(-c2ccc(O)c(O)c2)oc2cc(O)cc(O)c12` [Q-3-G, quercetin 3-β-D-glucoside], at SGLT1, the “fold change … by phloridzin-mediated inhibition” value came to 2.31 fold; the “effect of phloridzin on cellular uptake and transport of the flavonoid” value is “significantly reduced the amount of cellular and transported”.
